Experimental data reported in ChEMBL document CHEMBL1152672, “Side chain azasteroids and thiasteroids as sterol methyltransferase inhibitors in ergosterol biosynthesis” (2009).
≈ marks a conversion by molar mass, not a printed value.

Assays:
[1] = molecular target: T1, Sterol 24-C-methyltransferase (Yarrowia lipolytica) (UniProt Q6C2D9); experiment: Inhibition of Yarrowia lipolytica 24-SMT assessed as cholesta-7,24-dien-3-trimethylsilyl derivative at 0.06 ug/mL after 48 hrs by GC-MS analysis relative to untreated control; parameters: scale not given: the % may be the effect or the level left
T1 sequence (whole entry): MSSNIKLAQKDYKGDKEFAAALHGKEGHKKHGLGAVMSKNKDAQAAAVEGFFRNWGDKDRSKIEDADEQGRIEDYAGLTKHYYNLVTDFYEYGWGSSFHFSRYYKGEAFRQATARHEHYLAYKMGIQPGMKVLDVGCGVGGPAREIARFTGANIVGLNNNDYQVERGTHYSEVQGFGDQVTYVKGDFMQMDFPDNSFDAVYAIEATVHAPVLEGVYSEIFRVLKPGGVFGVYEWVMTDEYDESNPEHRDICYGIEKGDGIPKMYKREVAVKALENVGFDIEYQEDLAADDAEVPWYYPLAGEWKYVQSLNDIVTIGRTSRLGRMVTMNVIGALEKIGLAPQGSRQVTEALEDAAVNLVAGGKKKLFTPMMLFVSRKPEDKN
In short: (§1)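 Whole-cell sterol profiling. Y. lipolytica at 50,000 CFU/mL was exposed to compounds added from ethanol for 48 ± 2 h at 28 °C, and the MIC/2 and/or MIC/4 wells were used. Cells were pelleted and PBS-washed, then saponified in 1 M NaOH at 70 °C for 1 h. Sterols were extracted into TBME with a cholesterol internal standard and silylated to TMS ethers. GC-MS full scan, with each sterol given as % of total integrated quantifier-ion area.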

[2] = molecular target: T1, Sterol 24-C-methyltransferase (Yarrowia lipolytica); experiment: Inhibition of Yarrowia lipolytica 24-SMT assessed as cholesta-5,7,24-trien-3-trimethylsilyl derivative at 0.06 ug/mL after 48 hrs by GC-MS analysis relative to untreated control; parameters: scale not given: the % may be the effect or the level left; in short: as §1
[3] = system: Yarrowia lipolytica; experiment: Antimicrobial activity against Yarrowia lipolytica after 48 hrs; format: functional
In short: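 Broth dilution MIC per DIN 58940-84. Log-phase Y. lipolytica in yeast extract/peptone/glucose medium, counted against a 0.5 McFarland standard (A570) and seeded at 50,000 CFU/mL in 2 mL wells. Compounds added from ethanol; final concentrations 2 to 0.06125 µg/mL unless otherwise stated. Plates incubated 48 ± 2 h at 28 °C. MIC is the lowest concentration with no visible growth.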

[4] = molecular target: T1, Sterol 24-C-methyltransferase (Yarrowia lipolytica); experiment: Inhibition of Yarrowia lipolytica 24-SMT assessed as dehydroergosterol-3-trimethylsilyl derivative at 0.06 ug/mL after 48 hrs by GC-MS analysis relative to untreated control; parameters: scale not given: the % may be the effect or the level left; in short: as §1
[5] = molecular target: T1, Sterol 24-C-methyltransferase (Yarrowia lipolytica); experiment: Inhibition of Yarrowia lipolytica 24-SMT assessed as 5-dehydroepisterol-3-trimethylsilyl derivative at 0.06 ug/mL after 48 hrs by GC-MS analysis relative to untreated control; parameters: scale not given: the % may be the effect or the level left; in short: as §1
[6] = molecular target: T1, Sterol 24-C-methyltransferase (Yarrowia lipolytica); experiment: Inhibition of Yarrowia lipolytica 24-SMT assessed as cholesta-5,7,24-trien-3-trimethylsilyl derivative at 0.1 ug/mL after 48 hrs by GC-MS analysis relative to untreated control; parameters: scale not given: the % may be the effect or the level left; in short: as §1
[7] = molecular target: T1, Sterol 24-C-methyltransferase (Yarrowia lipolytica); experiment: Inhibition of Yarrowia lipolytica 24-SMT assessed as 5-dehydroepisterol-3-trimethylsilyl derivative at 0.1 ug/mL after 48 hrs by GC-MS analysis relative to untreated control; parameters: scale not given: the % may be the effect or the level left; in short: as §1
[8] = molecular target: T1, Sterol 24-C-methyltransferase (Yarrowia lipolytica); experiment: Inhibition of Yarrowia lipolytica 24-SMT assessed as dehydroergosterol-3-trimethylsilyl derivative at 0.1 ug/mL after 48 hrs by GC-MS analysis relative to untreated control; parameters: scale not given: the % may be the effect or the level left; in short: as §1
[9] = molecular target: T1, Sterol 24-C-methyltransferase (Yarrowia lipolytica); experiment: Inhibition of Yarrowia lipolytica 24-SMT assessed as zymosterol-3-trimethylsilyl derivative level at 0.1 ug/mL after 48 hrs by GC-MS analysis relative to untreated control; parameters: scale not given: the % may be the effect or the level left; in short: as §1
[10] = molecular target: T1, Sterol 24-C-methyltransferase (Yarrowia lipolytica); experiment: Inhibition of Yarrowia lipolytica 24-SMT assessed as 5-dehydroepisterol-3-trimethylsilyl derivative at 2 ug/mL after 48 hrs by GC-MS analysis relative to untreated control; parameters: scale not given: the % may be the effect or the level left; in short: as §1
[11] = molecular target: T1, Sterol 24-C-methyltransferase (Yarrowia lipolytica); experiment: Inhibition of Yarrowia lipolytica 24-SMT assessed as cholesta-7,24-dien-3-trimethylsilyl derivative at 2 ug/mL after 48 hrs by GC-MS analysis relative to untreated control; parameters: scale not given: the % may be the effect or the level left; in short: as §1
[12] = molecular target: T1, Sterol 24-C-methyltransferase (Yarrowia lipolytica); experiment: Inhibition of Yarrowia lipolytica 24-SMT assessed as cholesta-5,7,24-trien-3-trimethylsilyl derivative at 2 ug/mL after 48 hrs by GC-MS analysis relative to untreated control; parameters: scale not given: the % may be the effect or the level left; in short: as §1
[13] = molecular target: T1, Sterol 24-C-methyltransferase (Yarrowia lipolytica); experiment: Inhibition of Yarrowia lipolytica 24-SMT assessed as dehydroergosterol-3-trimethylsilyl derivative at 2 ug/mL after 48 hrs by GC-MS analysis relative to untreated control; parameters: scale not given: the % may be the effect or the level left; in short: as §1
[14] = molecular target: T1, Sterol 24-C-methyltransferase (Yarrowia lipolytica); experiment: Inhibition of Yarrowia lipolytica 24-SMT assessed as 5-dehydroepisterol-3-trimethylsilyl derivative at 0.2 ug/mL after 48 hrs by GC-MS analysis relative to untreated control; parameters: scale not given: the % may be the effect or the level left; in short: as §1
[15] = molecular target: T1, Sterol 24-C-methyltransferase (Yarrowia lipolytica); experiment: Inhibition of Yarrowia lipolytica 24-SMT assessed as dehydroergosterol-3-trimethylsilyl derivative at 0.2 ug/mL after 48 hrs by GC-MS analysis relative to untreated control; parameters: scale not given: the % may be the effect or the level left; in short: as §1
[16] = molecular target: T1, Sterol 24-C-methyltransferase (Yarrowia lipolytica); experiment: Inhibition of Yarrowia lipolytica 24-SMT assessed as ergosterol-3-trimethylsilyl derivative level at 0.2 ug/mL after 48 hrs by GC-MS analysis relative to untreated control; parameters: scale not given: the % may be the effect or the level left; in short: as §1
[17] = molecular target: T1, Sterol 24-C-methyltransferase (Yarrowia lipolytica); experiment: Inhibition of Yarrowia lipolytica 24-SMT assessed as cholesta-5,7,24-trien-3-trimethylsilyl derivative at 0.2 ug/mL after 48 hrs by GC-MS analysis relative to untreated control; parameters: scale not given: the % may be the effect or the level left; in short: as §1
[18] = molecular target: T1, Sterol 24-C-methyltransferase (Yarrowia lipolytica); experiment: Inhibition of Yarrowia lipolytica 24-SMT assessed as cholesta-7,24-dien-3-trimethylsilyl derivative at 0.2 ug/mL after 48 hrs by GC-MS analysis relative to untreated control; parameters: scale not given: the % may be the effect or the level left; in short: as §1
[19] = molecular target: T1, Sterol 24-C-methyltransferase (Yarrowia lipolytica); experiment: Inhibition of Yarrowia lipolytica 24-SMT assessed as zymosterol-3-trimethylsilyl derivative level at 2 ug/mL after 48 hrs by GC-MS analysis relative to untreated control; parameters: scale not given: the % may be the effect or the level left; in short: as §1
[20] = molecular target: T1, Sterol 24-C-methyltransferase (Yarrowia lipolytica); experiment: Inhibition of Yarrowia lipolytica 24-sterol C-methyltransferase assessed as ergosterol-3-trimethylsilyl derivative level at 0.06 ug/mL after 48 hrs by GC-MS analysis relative to untreated control; parameters: scale not given: the % may be the effect or the level left; in short: as §1
[21] = molecular target: T1, Sterol 24-C-methyltransferase (Yarrowia lipolytica); experiment: Inhibition of Yarrowia lipolytica 24-SMT assessed as lanosterol-3-trimethylsilyl derivative at 0.2 ug/mL after 48 hrs by GC-MS analysis relative to untreated control; parameters: scale not given: the % may be the effect or the level left; in short: as §1
[22] = molecular target: T1, Sterol 24-C-methyltransferase (Yarrowia lipolytica); experiment: Inhibition of Yarrowia lipolytica 24-SMT assessed as zymosterol-3-trimethylsilyl derivative level at 0.2 ug/mL after 48 hrs by GC-MS analysis relative to untreated control; parameters: scale not given: the % may be the effect or the level left; in short: as §1

Compound | MIC [3] | Activity [14] | Activity [15] | Activity [17] | Activity [18] | Activity [21] | also measured
CCCCNC[C@@H](C)[C@H]1CC[C@H]2C3=CC[C@H]4C[C@@H](O)CC[C@]4(C)[C@H]3CC[C@]12C | 0.25 µg/mL (≈ 0.645 µM) | – | – | – | – | – | Activity [1]: 5%; Activity [2]: 47.9%; Activity [4]: 42.4%; Activity [5]: 4.7%
CCCNC[C@@H](C)[C@H]1CC[C@H]2C3=CC[C@H]4C[C@@H](O)CC[C@]4(C)[C@H]3CC[C@]12C | 0.25 µg/mL (≈ 0.669 µM) | – | – | – | – | – | Activity [6]: 48.5%; Activity [7]: 3.7%; Activity [8]: 47.3%; Activity [9]: 0.5%
CCCC[S+](C)C[C@@H](C)[C@H]1CC[C@H]2C3=CC[C@H]4C[C@@H](O)CC[C@]4(C)[C@H]3CC[C@]12C.[I-] (mixture of isomers) | > 2 µg/mL | – | – | – | – | – | Activity [10]: 1%; Activity [11]: 3.5%; Activity [12]: 87.5%; Activity [13]: 7.8%
CC(C)C(C)NC[C@@H](C)[C@H]1CC[C@H]2C3=CC[C@H]4C[C@@H](O)CC[C@]4(C)[C@H]3CC[C@]12C (mixture of isomers) | 0.5 µg/mL | 4.6% | 73.3% | 18% | 2.4% | 0.3% | Activity [22]: 1.4%

Now from value to compound, other results behind:

MIC [3] | Activity [14] | Activity [15] | Activity [17] | Activity [18] | Activity [21] | Compound | also measured
2 µg/mL (≈ 5.56 µM) | 2.8% | 64.7% | 25.5% | 3.6% | – | CCNC[C@@H](C)[C@H]1CC[C@H]2C3=CC[C@H]4C[C@@H](O)CC[C@]4(C)[C@H]3CC[C@]12C | Activity [16]: 3.4%
> 2 µg/mL | – | – | – | – | – | CNC[C@@H](C)[C@H]1CC[C@H]2C3=CC[C@H]4C[C@@H](O)CC[C@]4(C)[C@H]3CC[C@]12C | Activity [19]: 1.6%; Activity [10]: 2.6%; Activity [12]: 40.4%; Activity [13]: 55.4%
1 µg/mL | 1% | 7% | 83.4% | 4.3% | 0.3% | C[C@H](/C=C/c1cccc[n+]1C)[C@H]1CC[C@H]2C3=CCC4C[C@@H](O)CC[C@]4(C)[C@H]3CC[C@]12C.[I-] (stereo partly specified) | Activity [2]: 2.2%; Activity [4]: 82.1%; Activity [20]: 15%; Activity [16]: 4.1%; Activity [5]: 0.7%
0.5 µg/mL (≈ 1.24 µM) | 4.2% | 37.4% | 48.2% | 5.6% | 0.4% | CCCCN(C)C[C@@H](C)[C@H]1CC[C@H]2C3=CC[C@H]4C[C@@H](O)CC[C@]4(C)[C@H]3CC[C@]12C | Activity [22]: 4.2%
